We go through five compounds from ChEMBL document CHEMBL4422613, “Amarisolide F, an Acylated Diterpenoid Glucoside and Related Terpenoids from Salvia amarissima” (J Nat Prod, 2019).

The species entered for experiment [1] is Homo sapiens. Put plainly: Inhibition of MDR protein in human MCF7/Vin cells cultured in presence of vinblastine assessed as reversal fold at 42.1 uM after 72 hrs by sulforhodamine B assay. The experiment is classed as cell-based. The method, boiled down:
(§1)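 Sensitive MCF-7 and MDR MCF-7/Vin cells in RPMI 1640 with 10% FBS at 37 °C, 5% CO2. The Vin+ stock was kept in medium with […] vinblastine and the Vin− stock in vinblastine-free medium. Cells were exposed to vinblastine (0.7 nM–11 μM) with or without compound (42.1 μM) for 72 h.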
On the technique in general: In SRB staining, fixed cells bind dye roughly in proportion to their protein.

Experiment [2] is filed under the species Homo sapiens. Description: Inhibition of MDR protein in human MCF7/Vin cells cultured in absence of vinblastine assessed as reversal fold at 42.1 uM after 72 hrs by sulforhodamine B assay. The experiment is classed as cell-based. In a few lines: as §1
For experiment [3], the system named is HCT-116. Description: Cytotoxicity against human HCT116 cells after 72 hrs by sulforhodamine B assay. It is filed as functional, cell-based. Particulars: HCT-116, 72 h.
Experiment [4] relates to MDA-MB-231. Description: Cytotoxicity against human MDA-MB-231 cells after 72 hrs by sulforhodamine B assay. It is filed as functional, cell-based. The following applies: MDA-MB-231, 72 h.
Experiment [5] has as its system HCT-15. Put plainly: Cytotoxicity against human HCT15 cells after 72 hrs by sulforhodamine B assay. The experiment is classed as functional, cell-based. Particulars: HCT-15, 72 h.
Experiment [6] concerns MCF7. Put plainly: Cytotoxicity against human MCF7 cells after 72 hrs by sulforhodamine B assay. Particulars: MCF7, 72 h. The experiment is classed as functional, cell-based. The method, boiled down:
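Cells kept in RPMI 1640 with 10% FBS at 37 °C, 5% CO2 in humidified air. Log-phase cells were treated in triplicate with compound at 0.4–42.1 μM for 72 h.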

The subject of experiment [7] is HeLa. Description: Cytotoxicity against human HeLa cells after 72 hrs by sulforhodamine B assay. The experiment is classed as functional, cell-based.
The species entered for experiment [8] is Homo sapiens. Put plainly: Inhibition of MDR protein in human MCF7/Vin cells cultured in absence of vinblastine assessed as reversal fold at 5 ug/ml after 72 hrs by sulforhodamine B assay. The experiment is classed as cell-based.
The species entered for experiment [9] is Homo sapiens. Description: Inhibition of MDR protein in human MCF7/Vin cells cultured in presence of vinblastine assessed as reversal fold at 5 ug/ml after 72 hrs by sulforhodamine B assay. It is filed as cell-based.
The species named for experiment [10] is Homo sapiens. Put plainly: Inhibition of MDR protein in human MCF7/Vin cells cultured in absence of vinblastine assessed as reversal fold at 25 ug/ml after 72 hrs by sulforhodamine B assay. It is filed as cell-based.
The species entered for experiment [11] is Homo sapiens. Put plainly: Inhibition of MDR protein in human MCF7/Vin cells cultured in presence of vinblastine assessed as reversal fold at 25 ug/ml after 72 hrs by sulforhodamine B assay. The experiment is classed as cell-based.
The species entered for experiment [12] is Homo sapiens. Put plainly: Inhibition of MDR protein in human MCF7/Vin cells cultured in presence of vinblastine assessed as reversal fold after 72 hrs by sulforhodamine B assay. The experiment is classed as cell-based.
Experiment [13] is filed under the species Homo sapiens. Put plainly: Inhibition of MDR protein in human MCF7/Vin cells cultured in absence of vinblastine assessed as reversal fold after 72 hrs by sulforhodamine B assay. The experiment is classed as cell-based.

pIC50: −log10 of the molar value.

In general, pIC50 refers to the negative decadic logarithm of the IC50, by convention in mol/L. High values mean a low IC50, low ones a high IC50.

Consider `CC(=O)OC[C@H]1O[C@@H](OC(=O)[C@H]2CC[C@@]34COC(=O)[C@@]3(O)CC=C[C@@]4(O)[C@@]2(C)CC(=O)c2ccoc2)[C@H](O)[C@@H](O)[C@@H]1O`, for which the fold change (FC) in experiment [1] was 12; in experiment [2], 2.1. In addition, the negative logarithm of the IC50 (pIC50) in experiment [3], in experiment [4], in experiment [5], in experiment [6] and in [7] was under 4.38 each time.

On to `COC(=O)[C@H]1[C@H]2C[C@@H]3c4[nH]c5cc(OC)ccc5c4CCN3C[C@H]2C[C@@H](OC(=O)c2cc(OC)c(OC)c(OC)c2)[C@@H]1OC`, for which the fold change (FC) in experiment [8] is 5; in [9] it was 29.2.

In the case of `C[C@@H]1C(=O)CC2=C(/C=C\C=C\[C@@]13C[C@@H](O)c1ccoc1[C@H]3O)C(=O)OC2`, the values for the fold change (FC) in experiment [10] and in experiment [11] were 8440 and 10700, respectively.

Take `CC(=O)O[C@H]1O[C@@H](c2ccoc2)C[C@]12[C@H](C)C(=O)C[C@@]13COC(=O)C1=CC=C[C@H]32`: the fold change (FC) in experiment [12] was determined as 2.6; in experiment [13], 54.

For `O=C1C=CC[C@]2(O)C(=O)OC[C@@]12CCc1ccc(-c2ccoc2)oc1=O`, the values for the fold change (FC) in experiment [12] and in [13] were 5.8 and 3.1, respectively.
